pEC50, pIC50: −log10 of the molar value.
Legend:
Rattus norvegicus [1] = organism: Rattus norvegicus; assay: In vitro agonist activity against [Ca2+] uptake in neonatal rat cultured spinal sensory neurons; format: functional
In short: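 Neonatal rat dorsal root ganglia were dissociated with collagenase then trypsin and cultured with 10% horse serum, 1 μg/mL NGF and 48 h of 10^-4 M cytosine arabinoside. Assays used 3–7-day cultures washed in Ca-free HEPES-buffered BSS (pH 7.4). Compound with 10 μCi/mL 45Ca2+ and 1% DMSO was applied for 10 min at room temperature; SDS extract was scintillation counted. Medium-only background; EC50 from ≥6 replicates/concentration.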

Rattus norvegicus [2] = organism: Rattus norvegicus; assay: In vitro antagonist activity against [Ca2+] uptake in neonatal rat cultured spinal sensory neurons; format: functional
In short: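 Cultured neonatal rat DRG neurons (3–7 days old, non-neuronal cells removed with cytosine arabinoside) were washed in Ca-free HEPES BSS, pH 7.4. 45Ca2+ uptake stimulated by a fixed 0.5 μM agent was measured with test compound in 1% DMSO over 10 min at room temperature. Cells were lysed with SDS and scintillation counted. IC50 is 50% reduction of the evoked response, from ≥6 replicates/concentration.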

Structure (SMILES)	pEC50 (Rattus norvegicus [1])	pIC50 (Rattus norvegicus [2])
Oc1ccc2c(c1O)CCN(C(=S)NCCc1ccc(Cl)cc1)C2	< 4.00	6.36
Oc1cc2c(cc1O)CN(C(=S)NCCc1ccc(Cl)cc1)CC2	6.54	
CCCCCCCC/N=C(\S)N1CCc2c(ccc(O)c2O)C1	< 4.00	5.46
Oc1ccc(CNC(=S)NCCc2ccc(Cl)cc2)cc1O	7.00	
Oc1cc2c(cc1O)CN(C(=S)NCCc1ccc(Cl)cc1)C2	6.26	
COc1cc2c(cc1OC)CN(/C(S)=N/CCc1ccc(Cl)cc1)CCC2	< 4.00	5.16
CCCCCCCC/N=C(\S)NCc1ccc(O)c(OC)c1	7.22	
COc1cc2c(cc1O)CCN(/C(S)=N/CCc1ccc(Cl)cc1)C2	5.96	5.91
CCCCCCCC/N=C(\S)N1CCc2cc(O)c(O)cc2C1	6.13	
COc1cc2c(cc1O)CN(/C(S)=N/CCc1ccc(Cl)cc1)CC2	5.91	
COc1cc(C/N=C(\S)NCCc2ccc(Cl)cc2)ccc1O	7.22	
COc1cc2c(cc1O)CN(/C(S)=N/CCc1ccc(Cl)cc1)C2	< 4.00	< 4.00
Oc1cc2c(cc1O)CN(C(=S)NCCc1ccc(Cl)cc1)CCC2 [CAPSAZEPINE]	< 4.00	6.38

Source: ChEMBL document CHEMBL1127740, “The discovery of capsazepine, the first competitive antagonist of the sensory neuron excitants capsaicin and resiniferatoxin” (J Med Chem, 1994)
